In ChEMBL document CHEMBL4715736, “Identification of anticancer agents based on the thieno[2,3-b]pyridine and 1H-pyrazole molecular scaffolds” (2016):

system: ACHN; assay: Growth inhibition of human ACHN cells incubated for 48 hrs by sulforhodamine B assay; type: functional; conditions: not given
In short: (§1)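 NCI Developmental Therapeutics Program NCI60 panel. Compounds that were active in the 10 µM one-dose screen went on to dose–response testing. Growth at each concentration is expressed relative to untreated control (100%). GI50 (concentration giving 50% of maximal inhibition of proliferation) and TGI (concentration giving total growth inhibition) were derived from the curves.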

SMILES | GI50 | TGI
CCc1cccc(C)c1NC(=O)c1sc2nc3c(cc2c1N)C(=O)CCC3 | 0.795 µM | > 100 µM

same assay, conditions: read-out: LC50 (the source's name)

SMILES | CC50
CCc1cccc(C)c1NC(=O)c1sc2nc3c(cc2c1N)C(=O)CCC3 | > 100 µM

system: SK-MEL-5; assay: Growth inhibition of human SK-MEL-5 cells assessed as cell growth at 100 uM incubated for 48 hrs by sulforhodamine B assay relative to control; type: functional; conditions: read-out: Activity

SMILES | growth at 100 µM
CCc1cccc(C)c1NC(=O)c1sc2nc3c(cc2c1N)C(=O)CCC3 | -78%

system: Hs-578T; assay: Growth inhibition of human Hs-578T cells assessed as cell growth at 0.01 uM incubated for 48 hrs by sulforhodamine B assay relative to control; type: functional; conditions: read-out: Activity

SMILES | growth at 0.01 µM
CCc1cccc(C)c1NC(=O)c1sc2nc3c(cc2c1N)C(=O)CCC3 | 93%

system: SF-295; assay: Growth inhibition of human SF-295 cells assessed as cell growth at 100 uM incubated for 48 hrs by sulforhodamine B assay relative to control; type: functional; conditions: read-out: Activity

SMILES | growth at 100 µM
CCc1cccc(C)c1NC(=O)c1sc2nc3c(cc2c1N)C(=O)CCC3 | 1%

system: K562; assay: Growth inhibition of human K562 cells assessed as cell growth at 0.01 uM incubated for 48 hrs by sulforhodamine B assay relative to control; type: functional; conditions: read-out: Activity

SMILES | growth at 0.01 µM
CCc1cccc(C)c1NC(=O)c1sc2nc3c(cc2c1N)C(=O)CCC3 | 92%

system: RPMI-8226; assay: Growth inhibition of human RPMI-8226 cells assessed as cell growth at 0.01 uM incubated for 48 hrs by sulforhodamine B assay relative to control; type: functional; conditions: read-out: Activity

SMILES | growth at 0.01 µM
CCc1cccc(C)c1NC(=O)c1sc2nc3c(cc2c1N)C(=O)CCC3 | 101%

system: HCT-116; assay: Growth inhibition of human HCT-116 cells assessed as cell growth at 100 uM incubated for 48 hrs by sulforhodamine B assay relative to control; type: functional; conditions: read-out: Activity

SMILES | growth at 100 µM
CCc1cccc(C)c1NC(=O)c1sc2nc3c(cc2c1N)C(=O)CCC3 | 4%

system: A498; assay: Growth inhibition of human A498 cells assessed as cell growth at 0.1 uM incubated for 48 hrs by sulforhodamine B assay relative to control; type: functional; conditions: read-out: Activity; in short: as §1

SMILES | growth at 0.1 µM
CCc1cccc(C)c1NC(=O)c1sc2nc3c(cc2c1N)C(=O)CCC3 | 72%

system: HOP-92; assay: Growth inhibition of human HOP-92 cells assessed as cell growth at 100 uM incubated for 48 hrs by sulforhodamine B assay relative to control; type: functional; conditions: read-out: Activity

SMILES | growth at 100 µM
CCc1cccc(C)c1NC(=O)c1sc2nc3c(cc2c1N)C(=O)CCC3 | -7%

system: MCF7; assay: Growth inhibition of human MCF7 cells assessed as cell growth at 0.1 uM incubated for 48 hrs by sulforhodamine B assay relative to control; type: functional; conditions: read-out: Activity

SMILES | growth at 0.1 µM
CCc1cccc(C)c1NC(=O)c1sc2nc3c(cc2c1N)C(=O)CCC3 | 90%

system: SW-620; assay: Growth inhibition of human SW-620 cells assessed as cell growth at 0.1 uM incubated for 48 hrs by sulforhodamine B assay relative to control; type: functional; conditions: read-out: Activity

SMILES | growth at 0.1 µM
CCc1cccc(C)c1NC(=O)c1sc2nc3c(cc2c1N)C(=O)CCC3 | 91%

system: SNB-19; assay: Growth inhibition of human SNB-19 cells incubated for 48 hrs by sulforhodamine B assay; type: functional; conditions: not given
In short: (§2)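 NCI DTP 60-line human tumour panel. Dose-response curves were run only for ligands active in the initial 10 µM screen. GI50 (concentration giving 50% of maximal inhibition of proliferation) and TGI (concentration giving total growth inhibition) were derived from these curves.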

SMILES | GI50 | LC50 | TGI
CCc1cccc(C)c1NC(=O)c1sc2nc3c(cc2c1N)C(=O)CCC3 | 0.87 µM | > 100 µM | > 100 µM

system: SF-268; assay: Growth inhibition of human SF-268 cells incubated for 48 hrs by sulforhodamine B assay; type: functional; conditions: not given; in short: as §2

SMILES | GI50 | LC50 (concentration killing 50% of cells) | TGI
CCc1cccc(C)c1NC(=O)c1sc2nc3c(cc2c1N)C(=O)CCC3 | 3.04 µM | > 100 µM | > 100 µM

system: SN12C; assay: Growth inhibition of human SN12C cells assessed as cell growth at 0.1 uM incubated for 48 hrs by sulforhodamine B assay relative to control; type: functional; conditions: read-out: Activity

SMILES | growth at 0.1 µM
CCc1cccc(C)c1NC(=O)c1sc2nc3c(cc2c1N)C(=O)CCC3 | 92%

system: PC-3; assay: Growth inhibition of human PC-3 cells assessed as cell growth at 100 uM incubated for 48 hrs by sulforhodamine B assay relative to control; type: functional; conditions: read-out: Activity

SMILES | growth at 100 µM
CCc1cccc(C)c1NC(=O)c1sc2nc3c(cc2c1N)C(=O)CCC3 | 18%

system: SR; assay: Growth inhibition of human SR cells assessed as cell growth at 100 uM incubated for 48 hrs by sulforhodamine B assay relative to control; type: functional; conditions: read-out: Activity

SMILES | growth at 100 µM
CCc1cccc(C)c1NC(=O)c1sc2nc3c(cc2c1N)C(=O)CCC3 | -18%

system: K562; assay: Growth inhibition of human K562 cells incubated for 48 hrs by sulforhodamine B assay; type: functional; conditions: not given
In short: (§3)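 NCI60 panel at the NCI Developmental Therapeutics Program. Only compounds active in the 10 µM screen went to dose-response testing. GI50, the concentration giving 50% of maximal inhibition of proliferation, and TGI, the concentration giving total growth inhibition, were derived from the dose-response curves.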

SMILES | GI50 | LC50 (concentration killing 50% of cells) | TGI
CCc1cccc(C)c1NC(=O)c1sc2nc3c(cc2c1N)C(=O)CCC3 | 0.341 µM | ≥ 100 µM | 15.8 µM

system: RXF 393; assay: Growth inhibition of human RXF 393 cells incubated for 48 hrs by sulforhodamine B assay; type: functional; conditions: not given; in short: as §2

SMILES | GI50
CCc1cccc(C)c1NC(=O)c1sc2nc3c(cc2c1N)C(=O)CCC3 | 0.202 µM

same assay, conditions: read-out: LC50 (the source's name)

SMILES | CC50
CCc1cccc(C)c1NC(=O)c1sc2nc3c(cc2c1N)C(=O)CCC3 | > 100 µM

system: A498; assay: Growth inhibition of human A498 cells assessed as cell growth at 100 uM incubated for 48 hrs by sulforhodamine B assay relative to control; type: functional; conditions: read-out: Activity; in short: as §1

SMILES | growth at 100 µM
CCc1cccc(C)c1NC(=O)c1sc2nc3c(cc2c1N)C(=O)CCC3 | -16%

system: SN12C; assay: Growth inhibition of human SN12C cells assessed as cell growth at 1 uM incubated for 48 hrs by sulforhodamine B assay relative to control; type: functional; conditions: read-out: Activity

SMILES | growth at 1 µM
CCc1cccc(C)c1NC(=O)c1sc2nc3c(cc2c1N)C(=O)CCC3 | 45%

system: M14; assay: Growth inhibition of human M14 cells assessed as cell growth at 100 uM incubated for 48 hrs by sulforhodamine B assay relative to control; type: functional; conditions: read-out: Activity

SMILES | growth at 100 µM
CCc1cccc(C)c1NC(=O)c1sc2nc3c(cc2c1N)C(=O)CCC3 | -17%

system: SNB-75; assay: Growth inhibition of human SNB-75 cells assessed as cell growth at 0.1 uM incubated for 48 hrs by sulforhodamine B assay relative to control; type: functional; conditions: read-out: Activity

SMILES | growth at 0.1 µM
CCc1cccc(C)c1NC(=O)c1sc2nc3c(cc2c1N)C(=O)CCC3 | 75%

system: HCT-15; assay: Growth inhibition of human HCT-15 cells assessed as cell growth at 0.1 uM incubated for 48 hrs by sulforhodamine B assay relative to control; type: functional; conditions: read-out: Activity

SMILES | growth at 0.1 µM
CCc1cccc(C)c1NC(=O)c1sc2nc3c(cc2c1N)C(=O)CCC3 | 92%

system: RPMI-8226; assay: Growth inhibition of human RPMI-8226 cells assessed as cell growth at 0.1 uM incubated for 48 hrs by sulforhodamine B assay relative to control; type: functional; conditions: read-out: Activity

SMILES | growth at 0.1 µM
CCc1cccc(C)c1NC(=O)c1sc2nc3c(cc2c1N)C(=O)CCC3 | 102%

system: MDA-MB-435; assay: Growth inhibition of human MDA-MB-435 cells assessed as cell growth at 0.1 uM incubated for 48 hrs by sulforhodamine B assay relative to control; type: functional; conditions: read-out: Activity

SMILES | growth at 0.1 µM
CCc1cccc(C)c1NC(=O)c1sc2nc3c(cc2c1N)C(=O)CCC3 | 71%

system: MDA-MB-435; assay: Growth inhibition of human MDA-MB-435 cells assessed as cell growth at 0.01 uM incubated for 48 hrs by sulforhodamine B assay relative to control; type: functional; conditions: read-out: Activity

SMILES | growth at 0.01 µM
CCc1cccc(C)c1NC(=O)c1sc2nc3c(cc2c1N)C(=O)CCC3 | 92%

system: T47D; assay: Growth inhibition of human T47D cells incubated for 48 hrs by sulforhodamine B assay; type: functional; conditions: not given; in short: as §2

SMILES | GI50 | TGI
CCc1cccc(C)c1NC(=O)c1sc2nc3c(cc2c1N)C(=O)CCC3 | 0.517 µM | ≥ 100 µM

same assay, conditions: read-out: LC50 (the source's name)

SMILES | CC50
CCc1cccc(C)c1NC(=O)c1sc2nc3c(cc2c1N)C(=O)CCC3 | > 100 µM

system: NCI/ADR-RES; assay: Growth inhibition of human NCI/ADR-RES cells incubated for 48 hrs by sulforhodamine B assay; type: functional; conditions: not given; in short: as §3

SMILES | GI50
CCc1cccc(C)c1NC(=O)c1sc2nc3c(cc2c1N)C(=O)CCC3 | 0.558 µM

same assay, conditions: read-out: LC50 (the source's name)

SMILES | CC50
CCc1cccc(C)c1NC(=O)c1sc2nc3c(cc2c1N)C(=O)CCC3 | > 100 µM

system: A498; assay: Growth inhibition of human A498 cells assessed as cell growth at 1 uM incubated for 48 hrs by sulforhodamine B assay relative to control; type: functional; conditions: read-out: Activity; in short: as §1

SMILES | growth at 1 µM
CCc1cccc(C)c1NC(=O)c1sc2nc3c(cc2c1N)C(=O)CCC3 | -16%

system: A549; assay: Growth inhibition of human A549/ATCC cells assessed as cell growth at 0.1 uM incubated for 48 hrs by sulforhodamine B assay relative to control; type: functional; conditions: read-out: Activity; in short: as §1

SMILES | growth at 0.1 µM
CCc1cccc(C)c1NC(=O)c1sc2nc3c(cc2c1N)C(=O)CCC3 | 93%

system: COLO 205; assay: Growth inhibition of human COLO 205 cells incubated for 48 hrs by sulforhodamine B assay; type: functional; conditions: not given; in short: as §1

SMILES | GI50
CCc1cccc(C)c1NC(=O)c1sc2nc3c(cc2c1N)C(=O)CCC3 | 0.278 µM

system: UACC-257; assay: Growth inhibition of human UACC-257 cells assessed as cell growth at 0.1 uM incubated for 48 hrs by sulforhodamine B assay relative to control; type: functional; conditions: read-out: Activity

SMILES | growth at 0.1 µM
CCc1cccc(C)c1NC(=O)c1sc2nc3c(cc2c1N)C(=O)CCC3 | 82%
